For series [1], the species on record is Homo sapiens. The experiment in a line: Selectivity ratio of IC50 for recombinant human N-terminal His-tagged PKL expressed in Escherichia coli to IC50 for recombinant human N-terminal His-tagged PKM2 expressed in Escherichia coli.
The species named for series [2] is Homo sapiens. The experiment in a line: Selectivity ratio of IC50 for recombinant human N-terminal His-tagged PKM1 expressed in Escherichia coli to IC50 for recombinant human N-terminal His-tagged PKM2 expressed in Escherichia coli.
Series [3] deals with B16. The experiment in a line: Antitumor activity against mouse B16 cells implanted in C57BL/6 mouse assessed as tumor volume at 50 mg/kg, ip administered every 2 days for 12 days measured during compound dosing relative to control. It counts as functional. In a few lines: (§1)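 Female mice given 1 × 10^6 B16 cells subcutaneously in the armpit. Dosing began about 6 days later, once tumors appeared, with N = 7 per group. Compound or vehicle (5% v/v DMAC in olive oil) was given ip every two days at 25 or 50 mg kg–1. Tumor volume was measured every two days as V = L(S2)π/6. Tumors were weighed individually. T/C was taken as relative tumor volume growth rate.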

Series [4] has as its system HeLa. The experiment in a line: Cytotoxicity against human HeLa cells after 48 hrs by MTS assay. It counts as functional, cell-based. In a few lines:
(§2)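 Cells seeded at 5000–10 000 per well and treated 12 h later with a range of concentrations for 48 h. Viability read by MTS reduction. IC50 reported ± SD.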
(Formazan colour is commonly taken as a measure of viable cells.)

The target in series [5] is Pyruvate kinase PKLR (Homo sapiens, UniProt P30613). The experiment in a line: Inhibition of recombinant human N-terminal His-tagged PKL expressed in Escherichia coli preincubated for 25 mins in presence of PEP/FBP followed by ADP/NADH addition measured after 25 mins by PK-LDH assay.
Sequence of Pyruvate kinase PKLR (P30613 whole entry): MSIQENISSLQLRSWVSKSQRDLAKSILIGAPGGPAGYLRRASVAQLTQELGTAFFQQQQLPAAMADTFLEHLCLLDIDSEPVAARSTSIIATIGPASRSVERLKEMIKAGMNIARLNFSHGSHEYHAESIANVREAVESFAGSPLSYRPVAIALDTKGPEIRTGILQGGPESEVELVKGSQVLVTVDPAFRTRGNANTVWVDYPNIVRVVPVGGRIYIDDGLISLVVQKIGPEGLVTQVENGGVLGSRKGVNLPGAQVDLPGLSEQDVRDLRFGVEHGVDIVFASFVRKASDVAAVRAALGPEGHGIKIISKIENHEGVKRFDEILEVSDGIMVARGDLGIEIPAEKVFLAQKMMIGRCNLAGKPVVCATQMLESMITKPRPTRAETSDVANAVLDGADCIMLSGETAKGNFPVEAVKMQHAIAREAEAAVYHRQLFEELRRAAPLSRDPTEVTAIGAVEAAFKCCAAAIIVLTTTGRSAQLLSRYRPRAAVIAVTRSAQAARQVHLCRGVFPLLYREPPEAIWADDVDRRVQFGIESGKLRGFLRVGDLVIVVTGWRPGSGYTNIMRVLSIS
For series [6], the target named is T1, Pyruvate kinase PKM (Homo sapiens, UniProt P14618). The experiment in a line: Inhibition of PKM2 in human HCT116 cells measured after 8 hrs by fluorescent PK-LDH assay. It counts as cell-based. In a few lines: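 HCT116 cells exposed to 2.5, 5, 10 or 20 μM for 8 h, then lysed in NP40 buffer. Lysate pyruvate kinase activity was measured immediately by fluorescent PK–LDH coupled assay.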
Target sequence in this assay (P14618 2-531 limits assumed): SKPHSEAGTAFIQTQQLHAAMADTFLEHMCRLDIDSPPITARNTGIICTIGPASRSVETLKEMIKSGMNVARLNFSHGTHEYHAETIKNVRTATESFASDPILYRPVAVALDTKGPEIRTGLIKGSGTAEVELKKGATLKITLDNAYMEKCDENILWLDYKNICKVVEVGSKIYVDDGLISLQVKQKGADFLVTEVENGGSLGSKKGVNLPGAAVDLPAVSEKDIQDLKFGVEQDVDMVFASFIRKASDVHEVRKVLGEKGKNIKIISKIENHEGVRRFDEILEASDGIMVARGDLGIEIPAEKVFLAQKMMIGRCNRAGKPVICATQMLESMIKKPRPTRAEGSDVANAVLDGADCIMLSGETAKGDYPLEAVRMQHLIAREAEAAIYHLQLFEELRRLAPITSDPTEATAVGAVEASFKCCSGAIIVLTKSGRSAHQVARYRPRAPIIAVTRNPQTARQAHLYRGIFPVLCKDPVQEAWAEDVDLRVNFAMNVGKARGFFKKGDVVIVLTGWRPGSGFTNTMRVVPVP

In series [7] the test system is NCI-H1299. The experiment in a line: Cytotoxicity against human NCI-H1299 cells after 48 hrs by MTS assay. It is filed as functional, cell-based. An outline of the steps: as §2
For series [8], the system named is B16. The experiment in a line: Antitumor activity against mouse B16 cells implanted in ip dosed C57BL/6 mouse assessed as tumor growth inhibition administered every 2 days for 12 days. It is filed as functional, organism-based. In a few lines:
as §1

Series [9] concerns the target T1, Pyruvate kinase PKM. The experiment in a line: Inhibition of PKM2 in human HCT116 cells assessed as reduction in cMYC-induced GLUT1 gene expression at 20 uM after 8 hrs by RT-qPCR analysis. It counts as cell-based. In a few lines:
(§3)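 HCT116 cells seeded at 5 × 10^5 per well and treated 24 h later with 20 μM for 8 h. RNA extracted with TRIzol and reverse-transcribed. GLUT1, LDH and CCND1 transcripts quantified by SYBR Green qPCR.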
Background: Quantitative PCR measures a nucleic acid by following its amplification.
Target sequence in this assay (P14618 2-531 limits assumed): as above

For series [10], the system named is BEAS-2B. The experiment in a line: Cytotoxicity against human BEAS2B cells after 48 hrs by MTS assay. It counts as cell-based. An outline of the steps:
as §2

Series [11] concerns spontaneous PTEN-deleted breast carcinoma (Mus musculus). The experiment in a line: Antitumor activity against mouse spontaneous PTEN-deleted breast carcinoma assessed as reduction in tumor weight at 50 mg/kg, ip administered every 2 days for 36 days relative to control. Details: scale not given: the % may be the effect or the level left.
Series [12] has as its target T1, Pyruvate kinase PKM. The experiment in a line: Inhibition of recombinant human N-terminal His-tagged PKM2 expressed in Escherichia coli preincubated for 25 mins in presence of PEP/FBP followed by ADP/NADH addition measured after 25 mins by PK-LDH assay.
Target sequence in this assay (P14618 whole entry): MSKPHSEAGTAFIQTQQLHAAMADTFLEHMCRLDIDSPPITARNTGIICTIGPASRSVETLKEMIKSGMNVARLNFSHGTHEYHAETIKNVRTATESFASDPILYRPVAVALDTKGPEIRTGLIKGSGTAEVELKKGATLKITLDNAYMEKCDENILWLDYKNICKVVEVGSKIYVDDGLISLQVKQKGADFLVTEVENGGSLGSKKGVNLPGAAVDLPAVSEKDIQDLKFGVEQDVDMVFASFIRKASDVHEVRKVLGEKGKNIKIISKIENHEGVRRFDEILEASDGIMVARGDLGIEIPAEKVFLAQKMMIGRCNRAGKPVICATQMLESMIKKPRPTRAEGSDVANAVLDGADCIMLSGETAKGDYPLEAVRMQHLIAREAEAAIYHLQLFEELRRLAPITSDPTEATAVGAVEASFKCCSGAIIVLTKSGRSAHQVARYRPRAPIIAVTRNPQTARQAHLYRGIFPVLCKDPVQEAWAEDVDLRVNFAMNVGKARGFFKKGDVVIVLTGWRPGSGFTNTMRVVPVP
Series [13] deals with B16. The experiment in a line: Antitumor activity against mouse B16 cells implanted in C57BL/6 mouse assessed as tumor weight at 25 mg/kg, ip administered every 2 days for 12 days relative to control. It counts as functional. An outline of the steps: as §1
Series [14] deals with HCT-116. The experiment in a line: Cytotoxicity against human HCT116 cells assessed as reduction in ATP production at 10 to 20 uM after 6 hrs by CellTiter-Glo luminescent assay. It counts as functional, cell-based. In a few lines:
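HCT116 cells seeded at 5 × 10^5 per well in 6-well plates. Exposed 24 h later to 10 μM or 20 μM for 6 h. Cellular ATP read by CellTiter-Glo luminescence.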
(In general: Cellular ATP, detected with luciferase, serves as a proxy for viable cell number.)

Series [15] relates to HCT-116. The experiment in a line: Cytotoxicity against human HCT116 cells after 48 hrs by MTS assay. It counts as functional, cell-based. In a few lines:
as §2

Series [16] has as its system MCF7. The experiment in a line: Cytotoxicity against human MCF7 cells after 48 hrs by MTS assay. It is filed as functional, cell-based. In a few lines:
as §2

In series [17] the test system is Mus musculus. The experiment in a line: Toxicity in C57BL/6 mouse implanted with mouse B16 cells assessed as effect on body weight at 25 to 50 mg/kg, ip administered every 2 days for 12 days. It counts as organism-based. The following applies: in vivo. An outline of the steps:
as §1

Series [18] concerns B16. The experiment in a line: Antitumor activity against mouse B16 cells implanted in C57BL/6 mouse assessed as reduction in tumor weight at 50 mg/kg, ip administered every 2 days for 12 days relative to control. It is filed as functional. On the set-up: scale not given: the % may be the effect or the level left. In a few lines: as §1
For series [19], the system named is spontaneous PTEN-deleted breast carcinoma (Mus musculus). The experiment in a line: Antitumor activity against mouse spontaneous PTEN-deleted breast carcinoma assessed as reduction in tumor growth at 50 mg/kg, ip administered every 2 days for 36 days.
Series [20] has as its target T1, Pyruvate kinase PKM. The experiment in a line: Inhibition of PKM2 in human HCT116 cells assessed as reduction in cMYC-induced LDH gene expression at 20 uM after 8 hrs by RT-qPCR analysis. It is filed as cell-based. An outline of the steps: as §3
Target sequence in this assay (P14618 2-531 limits assumed): as the sequence (P14618 2-531 limits assumed) above
Series [21] deals with T1, Pyruvate kinase PKM. The experiment in a line: Inhibition of PKM2 in human HCT116 cells assessed as reduction in beta-catenin-induced CCND1 gene expression at 20 uM after 8 hrs by RT-qPCR analysis. It counts as cell-based. An outline of the steps: as §3
Target sequence in this assay (P14618 2-531 limits assumed): as above
Series [22] has as its system B16. The experiment in a line: Cytotoxicity against mouse B16 cells after 48 hrs by MTS assay. It counts as functional, cell-based. In a few lines:
as §2

Series [23] relates to MDA-MB-231. The experiment in a line: Cytotoxicity against human MDA-MB-231 cells after 48 hrs by MTS assay. It is filed as functional, cell-based. In a few lines: as §2
Series [24] has as its target T1, Pyruvate kinase PKM. The experiment in a line: Inhibition of recombinant human N-terminal His-tagged PKM1 expressed in Escherichia coli preincubated for 25 mins in presence of PEP/FBP followed by ADP/NADH addition measured after 25 mins by PK-LDH assay.
Target sequence in this assay (P14618 whole entry): as the sequence (P14618 whole entry) above

pIC50: −log10 of the molar value. The source made the active and inactive calls. The rule behind the calls is not given here.

Two compounds from ChEMBL document CHEMBL4257502, “Anti-cancer effect of a novel 2,3-didithiocarbamate-substituted naphthoquinone as a tumor metabolic suppressor in vitro and in vivo” (Medchemcomm, 2018) can be followed below.

Take `CC(C)=CC[C@@H](O)C1=CC(=O)c2c(O)ccc(O)c2C1=O`: the Ratio IC50 is 4.5 in series [1] and 1.5 in series [2].

With `O=C1C(CSC(=S)N2CCCCC2)=C(CSC(=S)N2CCCCC2)C(=O)c2ccccc21`, in [3], the T/C turned out to be 40%. The Activity result in [4] was “Dose-dependent effect”; in series [7], “Dose-dependent effect”; in series [11], 20%; in [13], 12%; in series [15], “Dose-dependent effect”; in [16], “Dose-dependent effect”. In addition, the Activity entry is “Non-Toxic” in [17], 30% in series [18], “Dose-dependent effect” in series [22] and “Dose-dependent effect” in [23]. In addition, the pIC50 in series [4] is 6.91; in [5] it was 5.54; in [7] (NCI-H1299, 48 h), 6.96; in series [10], 4.49; in series [12], 6.06; in series [15] (HCT-116, 48 h), 7.11. For the same compound, the pIC50 is 7.21 in [16] (MCF7, 48 h); 6.98 in series [22] (B16, 48 h); 6.87 in series [23] (MDA-MB-231, 48 h); 5.29 in series [24]. Besides, the inhibition entry in series [6] is “Dose-dependent effect”. The Ratio IC50 in series [1] was determined as 3.3; in series [2], 5.8. The TGI entry in series [8] was “Dose-dependent effect”. In addition, the inhibition entry in [9], in series [20] and in series [21] was “Active” each time. Further, the outcome in [14] and in series [19] was Active.

The T/C is the result in the treated group divided by that in the control group, in per cent. In general, pIC50 refers to the IC50 on a negative log10 scale, so that one unit is a factor of ten.
